Measured values reported in ChEMBL document CHEMBL4616713, “Discovery of Novel Nonpeptidic PAR2 Ligands” (ACS Med Chem Lett, 2020).
Non-standard residues stand in square brackets, D forms with d. Residues, ends and D or L forms follow the SMILES beside them. *: point of attachment. Orn = NCCC[C@H](N)C(=O)O; 2Furoyl = O=C(c1ccco1)*

Tests used:
[1] = molecular target: T1, Proteinase-activated receptor 2 (Homo sapiens, UniProt P55085); assay: Agonist activity at PK1-tagged PAR2 (unknown origin) expressed in HEK293 cells assessed as induction of beta-arrestin recruitment at 30 uM incubated for 90 mins by Pathhunter chemiluminescent assay relative to 2f-LIGRLO-NH2; format: cell-based; conditions: 1.5 h
T1 sequence (P55085 whole entry): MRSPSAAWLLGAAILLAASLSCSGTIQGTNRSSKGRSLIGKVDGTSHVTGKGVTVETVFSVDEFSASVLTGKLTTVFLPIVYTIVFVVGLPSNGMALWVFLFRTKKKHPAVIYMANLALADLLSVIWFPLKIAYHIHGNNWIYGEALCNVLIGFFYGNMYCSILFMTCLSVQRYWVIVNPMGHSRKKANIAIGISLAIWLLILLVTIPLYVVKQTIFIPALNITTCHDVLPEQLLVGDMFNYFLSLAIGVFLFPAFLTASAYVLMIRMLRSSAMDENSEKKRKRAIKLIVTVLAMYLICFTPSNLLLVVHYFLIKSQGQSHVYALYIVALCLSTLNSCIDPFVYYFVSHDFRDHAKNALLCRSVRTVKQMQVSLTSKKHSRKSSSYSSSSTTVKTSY
Procedure, shortened: (§1)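 PathHunter enzyme-complementation read-out of β-arrestin-2 recruitment to PAR2 in HEK293 cells. Efficacy is expressed relative to reference 2f-LIGRLO-NH2. Data are mean ± SEM of at least three independent experiments run in duplicate.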

[2] = molecular target: T1, Proteinase-activated receptor 2; assay: Agonist activity at human PAR2 expressed in HEK293T cells assessed as induction of Galphaq-stimulated IP1 formation incubated for 2 hrs by FRET assay; format: functional, cell-based, HEK-293T
Procedure, shortened: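 Gq activation via PAR2 in HEK293 cells, read as IP1 accumulation by FRET (IP-One). For curves without a plateau, the value given is efficacy at 30 μM. Data are mean ± SEM of at least three independent experiments, each performed in duplicate.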

[3] = molecular target: T1, Proteinase-activated receptor 2; assay: Agonist activity at PK1-tagged PAR2 (unknown origin) expressed in HEK293 cells assessed as induction of beta-arrestin recruitment incubated for 90 mins by Pathhunter chemiluminescent assay relative to 2f-LIGRLO-NH2; format: cell-based; conditions: 1.5 h; procedure, shortened: as §1
[4] = Metabolic stability in Sprague-Dawley rat liver microsomes assessed as CYP450-mediated drug degradation at 20 uM measured up to 60 mins in presence of NADPH by LC-MS analysis; conditions: 1 h
[5] = Stability in rat plasma assessed as drug degradation after 1 hr by LC-MS analysis; format: ADME, cell-free
Procedure, shortened: (§2)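 Ligand was incubated in rat plasma and sampled at set time points up to 4 h. Samples were analysed by LC–MS. Standard-corrected peak areas are expressed as % of t = 0 min, mean ± SEM (n ≥ 3).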

[6] = molecular target: T1, Proteinase-activated receptor 2; assay: Agonist activity at PK1-tagged PAR2 (unknown origin) expressed in HEK293 cells assessed as induction of beta-arrestin recruitment incubated for 90 mins by Pathhunter chemiluminescent assay; format: cell-based; procedure, shortened: as §1
[7] = Stability in rat plasma measured up to 4 hrs by LC-MS analysis; format: ADME, cell-free; procedure, shortened: as §2

Structure (SMILES): NC(=O)Cc1ccccc1CNC(=O)[C@H](Cc1ccccc1)NC(=O)c1ccno1
- Emax at 30 µM [1]: 32%
- EC50 ([2]; read-out: EC50): 1900 nM

Structure (SMILES): CC[C@H](C)[C@H](NC(=O)[C@H](CC(C)C)NC(=O)c1ccco1)C(=O)NCC(=O)N[C@@H](CCCNC(=N)N)C(=O)N[C@@H](CC(C)C)C(=O)N[C@@H](CCCN)C(N)=O (2Furoyl-LIGRL[Orn]-NH2)
- Emax [3]: 100%

Structure (SMILES): CC[C@H](C)[C@H](NC(=O)[C@H](CC(C)C)NC(=O)c1ccco1)C(=O)NCC(=O)N[C@@H](CCCN=C(N)N)C(=O)N[C@@H](CC(C)C)C(=O)N[C@@H](CCCN)C(N)=O (2Furoyl-LIGRL[Orn]-NH2)
- Stability [4]: Stable
- Stability [5]: Unstable
- EC50 ([2]; read-out: EC50): 150 nM
- EC50 ([6]; read-out: EC50): 430 nM

Structure (SMILES): NC(=O)Cc1ccccc1CNC(=O)Cc1ccccc1CNC(=O)c1ccno1
- EC50 ([2]; hek-293t): Not Active
- EC50 ([6]; hek293): Not Active

Structure (SMILES): Cc1cc(C(=O)N[C@@H](CC2CCCCC2)C(=O)NCc2ccccc2CC(N)=O)on1
- Emax [3]: 95%
- Stability [4]: Stable
- Stability [7]: Stable
- EC50 ([2]; read-out: EC50): 640 nM
- EC50 ([6]; read-out: EC50): 8900 nM

Structure (SMILES): NC(=O)Cc1ccccc1CNC(=O)[C@H](CC1CCCCC1)NC(=O)c1ccno1
- Emax [3]: 65%
- Stability [4]: Stable
- Stability [7]: Stable
- EC50 ([2]; read-out: EC50): 590 nM
- EC50 ([6]; read-out: EC50): 6000 nM
